# Results published in ChEMBL document CHEMBL5058577, “EUbOPEN Chemogenomics Library 2 (Multiplex)” (2022).
# System: U2OS
# Assay: Multiplex assay against U2OS
# Type: toxicity, cell-based
# Conditions: human
# Procedure, shortened: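 Live cells were stained at seeding with Hoechst33342, BioTracker Green Microtubule Cytoskeleton Dye, MitoTracker Red and Annexin V Alexa Fluor 680, then imaged on a CQ1 microscope at 37°C and 5% CO2 after compound addition. CellPathfinder machine-learning gating split cells into Hoechst high-intensity objects or normal cells. Normal cells were split into healthy, pyknosed or fragmented nuclei, and pyknosed cells into mitotic or apoptotic. Tubulin, mitochondrial-mass and membrane-permeability phenotypes are per cents of healthy-nucleus cells.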
# [1] = 12 h, 1 µM, compound concentration 1 uM, replicate 1
# [2] = 12 h, 1 µM, compound concentration 1 uM, replicate 2
# [3] = 12 h, 10 µM, compound concentration 10 uM, replicate 1
# [4] = 12 h, 10 µM, compound concentration 10 uM, replicate 2
# [5] = 24 h, 1 µM, compound concentration 1 uM, replicate 1
# [6] = 24 h, 1 µM, compound concentration 1 uM, replicate 2
# [7] = 24 h, 10 µM, compound concentration 10 uM, replicate 1
# [8] = 24 h, 10 µM, compound concentration 10 uM, replicate 2
# [9] = 48 h, 1 µM, compound concentration 1 uM, replicate 1
# [10] = 48 h, 1 µM, compound concentration 1 uM, replicate 2
# [11] = 48 h, 10 µM, compound concentration 10 uM, replicate 1
# [12] = 48 h, 10 µM, compound concentration 10 uM, replicate 2
structure (smiles),measurement,setting,value
CN1CCN(c2ccc(Nc3c4ccccc4nc4ccccc34)cc2)CC1.Cl.Cl.O,Population Apoptotic (%),[1],100%
same,Population Fragmented Nuclei (%),[1],25%
same,Population Healthy Nuclei (%),[1],65%
same,Population Hoechst High Intensity Objects (%),[1],0%
same,Population Membrane Permeable-Phenotype (%),[1],19%
same,Population Mitochondria Different-Phenotype (%),[1],7%
same,Population Mitotic Cells (%),[1],0%
same,Population Normal (%),[1],99%
same,Population Pyknosed Nuclei (%),[1],8%
same,Population Tubulin-Different-Phenotype (%),[1],17%
same,Total Cell Count,[1],193
same,Population Apoptotic (%),[2],87%
same,Population Fragmented Nuclei (%),[2],23%
same,Population Healthy Nuclei (%),[2],69%
same,Population Membrane Permeable-Phenotype (%),[2],14%
same,Population Mitochondria Different-Phenotype (%),[2],13%
same,Population Mitotic Cells (%),[2],12%
same,Population Normal (%),[2],100%
same,Population Pyknosed Nuclei (%),[2],7%
same,Population Tubulin-Different-Phenotype (%),[2],13%
same,Total Cell Count,[2],107
same,Population Apoptotic (%),[3],93%
same,Population Fragmented Nuclei (%),[3],54%
same,Population Healthy Nuclei (%),[3],38%
same,Population Hoechst High Intensity Objects (%),[3],0%
same,Population Membrane Permeable-Phenotype (%),[3],65%
same,Population Mitochondria Different-Phenotype (%),[3],95%
same,Population Mitotic Cells (%),[3],6%
same,Population Normal (%),[3],99%
same,Population Pyknosed Nuclei (%),[3],7%
same,Population Tubulin-Different-Phenotype (%),[3],82%
same,Total Cell Count,[3],213
same,Population Apoptotic (%),[4],100%
same,Population Fragmented Nuclei (%),[4],62%
same,Population Healthy Nuclei (%),[4],31%
same,Population Hoechst High Intensity Objects (%),[4],2%
same,Population Membrane Permeable-Phenotype (%),[4],70%
same,Population Mitochondria Different-Phenotype (%),[4],100%
same,Population Mitotic Cells (%),[4],0%
same,Population Normal (%),[4],97%
same,Population Pyknosed Nuclei (%),[4],6%
same,Population Tubulin-Different-Phenotype (%),[4],85%
same,Total Cell Count,[4],132
same,Population Apoptotic (%),[5],92%
same,Population Fragmented Nuclei (%),[5],28%
same,Population Healthy Nuclei (%),[5],64%
same,Population Hoechst High Intensity Objects (%),[5],1%
same,Population Membrane Permeable-Phenotype (%),[5],10%
same,Population Mitochondria Different-Phenotype (%),[5],6%
same,Population Mitotic Cells (%),[5],7%
same,Population Normal (%),[5],98%
same,Population Pyknosed Nuclei (%),[5],6%
same,Population Tubulin-Different-Phenotype (%),[5],7%
same,Total Cell Count,[5],200
same,Population Apoptotic (%),[6],100%
same,Population Fragmented Nuclei (%),[6],29%
same,Population Healthy Nuclei (%),[6],60%
same,Population Hoechst High Intensity Objects (%),[6],4%
same,Population Membrane Permeable-Phenotype (%),[6],5%
same,Population Mitochondria Different-Phenotype (%),[6],12%
same,Population Mitotic Cells (%),[6],0%
same,Population Normal (%),[6],95%
same,Population Pyknosed Nuclei (%),[6],10%
same,Population Tubulin-Different-Phenotype (%),[6],6%
same,Total Cell Count,[6],124
same,Population Apoptotic (%),[7],100%
same,Population Fragmented Nuclei (%),[7],46%
same,Population Healthy Nuclei (%),[7],42%
same,Population Hoechst High Intensity Objects (%),[7],4%
same,Population Membrane Permeable-Phenotype (%),[7],85%
same,Population Mitochondria Different-Phenotype (%),[7],96%
same,Population Mitotic Cells (%),[7],0%
same,Population Normal (%),[7],95%
same,Population Pyknosed Nuclei (%),[7],11%
same,Population Tubulin-Different-Phenotype (%),[7],90%
same,Total Cell Count,[7],205
same,Population Apoptotic (%),[8],90%
same,Population Fragmented Nuclei (%),[8],69%
same,Population Healthy Nuclei (%),[8],23%
same,Population Hoechst High Intensity Objects (%),[8],10%
same,Population Membrane Permeable-Phenotype (%),[8],96%
same,Population Mitochondria Different-Phenotype (%),[8],100%
same,Population Mitotic Cells (%),[8],10%
same,Population Normal (%),[8],89%
same,Population Pyknosed Nuclei (%),[8],7%
same,Population Tubulin-Different-Phenotype (%),[8],100%
same,Total Cell Count,[8],148
same,Population Apoptotic (%),[9],87%
same,Population Fragmented Nuclei (%),[9],36%
same,Population Healthy Nuclei (%),[9],52%
same,Population Hoechst High Intensity Objects (%),[9],4%
same,Population Membrane Permeable-Phenotype (%),[9],6%
same,Population Mitochondria Different-Phenotype (%),[9],4%
same,Population Mitotic Cells (%),[9],12%
same,Population Normal (%),[9],95%
same,Population Pyknosed Nuclei (%),[9],10%
same,Population Tubulin-Different-Phenotype (%),[9],3%
same,Total Cell Count,[9],231
same,Population Apoptotic (%),[10],100%
same,Population Fragmented Nuclei (%),[10],40%
same,Population Healthy Nuclei (%),[10],47%
same,Population Hoechst High Intensity Objects (%),[10],5%
same,Population Membrane Permeable-Phenotype (%),[10],19%
same,Population Mitochondria Different-Phenotype (%),[10],7%
same,Population Mitotic Cells (%),[10],0%
same,Population Normal (%),[10],94%
same,Population Pyknosed Nuclei (%),[10],12%
same,Population Tubulin-Different-Phenotype (%),[10],9%
same,Total Cell Count,[10],147
same,Population Apoptotic (%),[11],96%
same,Population Fragmented Nuclei (%),[11],53%
same,Population Healthy Nuclei (%),[11],30%
same,Population Hoechst High Intensity Objects (%),[11],18%
same,Population Membrane Permeable-Phenotype (%),[11],91%
same,Population Mitochondria Different-Phenotype (%),[11],90%
same,Population Mitotic Cells (%),[11],3%
same,Population Normal (%),[11],81%
same,Population Pyknosed Nuclei (%),[11],15%
same,Population Tubulin-Different-Phenotype (%),[11],93%
same,Total Cell Count,[11],243
same,Population Apoptotic (%),[12],100%
same,Population Fragmented Nuclei (%),[12],76%
same,Population Healthy Nuclei (%),[12],19%
same,Population Hoechst High Intensity Objects (%),[12],15%
same,Population Membrane Permeable-Phenotype (%),[12],100%
same,Population Mitochondria Different-Phenotype (%),[12],96%
same,Population Mitotic Cells (%),[12],0%
same,Population Normal (%),[12],84%
same,Population Pyknosed Nuclei (%),[12],4%
same,Population Tubulin-Different-Phenotype (%),[12],100%
same,Total Cell Count,[12],173
COC(c1ccccc1)(c1ccccc1)[C@H](Oc1nc(C)cc(C)n1)C(=O)O [AMBRISENTAN],Population Apoptotic (%),[1],95%
same,Population Fragmented Nuclei (%),[1],26%
same,Population Healthy Nuclei (%),[1],62%
same,Population Hoechst High Intensity Objects (%),[1],2%
same,Population Membrane Permeable-Phenotype (%),[1],3%
same,Population Mitochondria Different-Phenotype (%),[1],0%
same,Population Mitotic Cells (%),[1],4%
same,Population Normal (%),[1],97%
same,Population Pyknosed Nuclei (%),[1],10%
same,Population Tubulin-Different-Phenotype (%),[1],1%
same,Total Cell Count,[1],209
same,Population Apoptotic (%),[2],100%
same,Population Fragmented Nuclei (%),[2],21%
same,Population Healthy Nuclei (%),[2],72%
same,Population Membrane Permeable-Phenotype (%),[2],8%
same,Population Mitochondria Different-Phenotype (%),[2],3%
same,Population Mitotic Cells (%),[2],0%
same,Population Pyknosed Nuclei (%),[2],5%
same,Total Cell Count,[2],87
same,Population Apoptotic (%),[3],61%
same,Population Fragmented Nuclei (%),[3],28%
same,Population Healthy Nuclei (%),[3],63%
same,Population Hoechst High Intensity Objects (%),[3],2%
same,Population Membrane Permeable-Phenotype (%),[3],4%
same,Population Mitochondria Different-Phenotype (%),[3],2%
same,Population Mitotic Cells (%),[3],38%
same,Population Normal (%),[3],97%
same,Population Pyknosed Nuclei (%),[3],7%
same,Population Tubulin-Different-Phenotype (%),[3],1%
same,Total Cell Count,[3],232
same,Population Apoptotic (%),[4],100%
same,Population Fragmented Nuclei (%),[4],19%
same,Population Healthy Nuclei (%),[4],72%
same,Population Hoechst High Intensity Objects (%),[4],0%
same,Population Mitochondria Different-Phenotype (%),[4],0%
same,Population Mitotic Cells (%),[4],0%
same,Population Normal (%),[4],99%
same,Population Tubulin-Different-Phenotype (%),[4],0%
same,Total Cell Count,[4],104
same,Population Apoptotic (%),[5],95%
same,Population Fragmented Nuclei (%),[5],27%
same,Population Healthy Nuclei (%),[5],63%
same,Population Hoechst High Intensity Objects (%),[5],0%
same,Population Membrane Permeable-Phenotype (%),[5],4%
same,Population Mitochondria Different-Phenotype (%),[5],1%
same,Population Mitotic Cells (%),[5],4%
same,Population Normal (%),[5],99%
same,Population Pyknosed Nuclei (%),[5],8%
same,Population Tubulin-Different-Phenotype (%),[5],1%
same,Total Cell Count,[5],248
same,Population Apoptotic (%),[6],100%
same,Population Fragmented Nuclei (%),[6],23%
same,Population Healthy Nuclei (%),[6],66%
same,Population Membrane Permeable-Phenotype (%),[6],1%
same,Population Mitochondria Different-Phenotype (%),[6],2%
same,Population Mitotic Cells (%),[6],0%
same,Population Pyknosed Nuclei (%),[6],10%
same,Total Cell Count,[6],111
same,Population Apoptotic (%),[7],84%
same,Population Fragmented Nuclei (%),[7],25%
same,Population Healthy Nuclei (%),[7],65%
same,Population Hoechst High Intensity Objects (%),[7],1%
same,Population Membrane Permeable-Phenotype (%),[7],7%
same,Population Mitochondria Different-Phenotype (%),[7],2%
same,Population Mitotic Cells (%),[7],16%
same,Population Normal (%),[7],98%
same,Population Pyknosed Nuclei (%),[7],9%
same,Population Tubulin-Different-Phenotype (%),[7],3%
same,Total Cell Count,[7],273
same,Population Apoptotic (%),[8],80%
same,Population Fragmented Nuclei (%),[8],13%
same,Population Healthy Nuclei (%),[8],77%
same,Population Hoechst High Intensity Objects (%),[8],0%
same,Population Mitotic Cells (%),[8],20%
same,Population Normal (%),[8],100%
same,Population Pyknosed Nuclei (%),[8],8%
same,Population Tubulin-Different-Phenotype (%),[8],5%
same,Total Cell Count,[8],115
same,Population Apoptotic (%),[9],89%
same,Population Fragmented Nuclei (%),[9],17%
same,Population Healthy Nuclei (%),[9],70%
same,Population Hoechst High Intensity Objects (%),[9],2%
same,Population Membrane Permeable-Phenotype (%),[9],2%
same,Population Mitochondria Different-Phenotype (%),[9],1%
same,Population Mitotic Cells (%),[9],10%
same,Population Normal (%),[9],97%
same,Population Pyknosed Nuclei (%),[9],11%
same,Population Tubulin-Different-Phenotype (%),[9],0%
same,Total Cell Count,[9],333
same,Population Apoptotic (%),[10],93%
same,Population Healthy Nuclei (%),[10],72%
same,Population Membrane Permeable-Phenotype (%),[10],0%
same,Population Mitotic Cells (%),[10],6%
same,Population Pyknosed Nuclei (%),[10],10%
same,Total Cell Count,[10],151
same,Population Apoptotic (%),[11],87%
same,Population Fragmented Nuclei (%),[11],21%
same,Population Healthy Nuclei (%),[11],68%
same,Population Hoechst High Intensity Objects (%),[11],3%
same,Population Membrane Permeable-Phenotype (%),[11],4%
same,Population Mitochondria Different-Phenotype (%),[11],2%
same,Population Mitotic Cells (%),[11],12%
same,Population Normal (%),[11],96%
same,Population Pyknosed Nuclei (%),[11],10%
same,Population Tubulin-Different-Phenotype (%),[11],3%
same,Total Cell Count,[11],388
same,Population Apoptotic (%),[12],81%
same,Population Fragmented Nuclei (%),[12],13%
same,Population Healthy Nuclei (%),[12],79%
same,Population Hoechst High Intensity Objects (%),[12],0%
same,Population Membrane Permeable-Phenotype (%),[12],2%
same,Population Mitochondria Different-Phenotype (%),[12],0%
same,Population Mitotic Cells (%),[12],18%
same,Population Normal (%),[12],100%
same,Population Pyknosed Nuclei (%),[12],6%
same,Population Tubulin-Different-Phenotype (%),[12],2%
same,Total Cell Count,[12],174
